These results are taken from ChEMBL document CHEMBL1137943, “Synthesis and antibacterial activity of O-substituted nocathiacin I derivatives” (Bioorg Med Chem Lett, 2004).

≈ marks a conversion by molar mass, not a printed value. Bounds are passed on as bounds.

One data set deals with Staphylococcus aureus. The data set is described as follows: Minimum concentration required to inhibit visible growth of methicillin-sensitive Staphylococcus aureus A15090. The data set is classed as functional. In a few lines: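 Serial microbroth dilution in Mueller–Hinton medium; final inoculum about 5 × 10^5 CFU/well; incubated at 35 °C for 18 h in ambient air. MIC is the lowest drug concentration preventing visible bacterial growth.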

Data set [1] is described as follows: Equilibrium water solubility was determined with amorphous powders at pH 7.1. It counts as ADME.
The subject of another data set is Streptococcus pneumoniae. The data set is described as follows: Minimum concentration required to inhibit visible growth of penicillin-resistant Streptococcus pneumoniae A28272. It counts as functional. The procedure, abridged:
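Serial microbroth dilution in 50% Mueller–Hinton/50% Todd–Hewitt medium; final inoculum about 5 × 10^5 CFU/well; incubated at 35 °C for 18 h in ambient air. MIC is the lowest drug concentration preventing visible growth.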

A further data set deals with Enterococcus faecalis. In words: Minimum concentration required to inhibit visible growth of Enterococcus faecalis A20688.
A short description of data set [2]: Equilibrium water solubility was determined with amorphous powders at pH 3.5. The data set is classed as ADME.
The test system of data set [3] is Mus musculus. The data set is described as follows: Dose (sc) required against Staphylococcus aureus infected mice. It counts as functional. As to conditions: read-out: PD50. The procedure, abridged:
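Adult female ICR mice infected ip with 5–6 × 10^6 CFU of S. aureus A15090 in 7% hog gastric mucin. Drug in 10% DMSO/5% Tween 80/85% water given sc twice, at 1 and 4 h post-infection. Survival followed for 8 days; 10 mice per group, at least three doses. PD50 (mg/kg) by Spearman–Karber estimator.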

A short description of data set [4]: Equilibrium water solubility was determined with amorphous powders at pH 8.2. The data set is classed as ADME.
The test system of data set [5] is Mus musculus. The data set is described as follows: Dose (iv) required against Staphylococcus aureus infected mice. As to conditions: read-out: PD50. It counts as functional.
The nature of data set [6]: Equilibrium water solubility was determined with amorphous powders at pH 3. It counts as ADME.
Data set [7] can be described thus: Equilibrium water solubility was determined with amorphous powders at pH 6.9. The data set is classed as ADME.
A short description of data set [8]: Equilibrium water solubility was determined with amorphous powders at pH 8.5. The data set is classed as ADME.
Data set [9] can be described thus: Equilibrium water solubility was determined with amorphous powders at pH 8.4. The data set is classed as ADME.
The nature of data set [10]: Equilibrium water solubility was determined with amorphous powders at pH 4. It counts as ADME.

The MIC is the least concentration at which growth counts as inhibited. Low values mean inhibition by little substance, high ones a need for much substance. As usually defined, the solubility (thermodynamic) is solubility found after equilibrating the solid with the medium. As for `C=C(NC(=O)c1csc(-c2nc3c(cc2O)-c2nc(cs2)C(=O)NC(C(C)O)C(=O)N/C(=C(\C)OC)c2nc(cs2)C(=O)NC2c4nc(cs4)C(=O)NC(COC(=O)c4c5c6c(cccc6n4OC(=O)N(C)CCO)COC(=O)C(OC4CC(C)(O)C(N(C)C)C(C)O4)C2OC5)c2nc-3cs2)n1)C(N)=O` (stereo not drawn), the MIC in the data set with Staphylococcus aureus was found to be 0.03 µg/mL (≈ 0.0195 µM); with Streptococcus pneumoniae it was 0.0005 µg/mL (≈ 0.000325 µM); in the data set with Enterococcus faecalis, 0.03 µg/mL (≈ 0.0195 µM). Moreover, the thermodynamic solubility in data set [1] is 3 µg/mL (≈ 1.95 µM).
As to `C=C(NC(=O)c1csc(-c2nc3c(cc2O)-c2nc(cs2)C(=O)NC(C(C)O)C(=O)N/C(=C(\C)OC)c2nc(cs2)C(=O)NC2c4nc(cs4)C(=O)NC(COC(=O)c4c5c6c(cccc6n4OC(=O)NCCOCCOCCOCCOCCOCCO)COC(=O)C(OC4CC(C)(O)C(N(C)C)C(C)O4)C2OC5)c2nc-3cs2)n1)C(N)=O` (stereo not drawn), the thermodynamic solubility in data set [2] was > 2100 µg/mL. Also, the MIC with Staphylococcus aureus came to 0.06 µg/mL (≈ 0.0344 µM); in the data set with Streptococcus pneumoniae, 0.003 µg/mL (≈ 0.00172 µM); in the data set with Enterococcus faecalis, 0.06 µg/mL (≈ 0.0344 µM). For the same molecule, in the data set on Mus musculus [3], the ED50 came to 0.78 mg/kg.
Take `C=C(NC(=O)c1csc(-c2nc3c(cc2O)-c2nc(cs2)C(=O)NC(C(C)O)C(=O)N/C(=C(\C)OC)c2nc(cs2)C(=O)NC2c4nc(cs4)C(=O)NC(COC(=O)c4c5c6c(cccc6n4OP([O-])OC)COC(=O)C(OC4CC(C)(O)C(N(C)C)C(C)O4)C2OC5)c2nc-3cs2)n1)C(N)=O.[Na+]` (stereo not drawn): the minimal inhibitory concentration (MIC) against Staphylococcus aureus was determined as 0.125 µg/mL; in the data set with Streptococcus pneumoniae, 0.007 µg/mL; with Enterococcus faecalis, 0.25 µg/mL. This molecule also yielded a thermodynamic solubility in data set [4] of 5600 µg/mL. Besides, the ED50 with Mus musculus [5] was determined as 1.6 mg/kg.
For `C=C(NC(=O)c1csc(-c2nc3c(cc2OP(=O)(O)OCCCl)-c2nc(cs2)C(=O)NC(C(C)O)C(=O)N/C(=C(\C)OC)c2nc(cs2)C(=O)NC2c4nc(cs4)C(=O)NC(COC(=O)c4c5c6c(cccc6n4O)COC(=O)C(OC4CC(C)(O)C(N(C)C)C(C)O4)C2OC5)c2nc-3cs2)n1)C(N)=O` (stereo not drawn), the MIC in the data set on Staphylococcus aureus is 1 µg/mL (≈ 0.633 µM); against Streptococcus pneumoniae, 0.03 µg/mL (≈ 0.019 µM); in the data set with Enterococcus faecalis it was 1 µg/mL (≈ 0.633 µM).
Turning to `C=C(NC(=O)c1csc(-c2nc3c(cc2O)-c2nc(cs2)C(=O)NC(C(C)O)C(=O)N/C(=C(\C)OC)c2nc(cs2)C(=O)NC2c4nc(cs4)C(=O)NC(COC(=O)c4c5c6c(cccc6n4OC(=O)NCCCC)COC(=O)C(OC4CC(C)(O)C(N(C)C)C(C)O4)C2OC5)c2nc-3cs2)n1)C(N)=O` (stereo not drawn), the figures for the MIC in the data set with Staphylococcus aureus, against Streptococcus pneumoniae and in the data set on Enterococcus faecalis were 0.001 µg/mL (≈ 0.000651 µM), 0.007 µg/mL (≈ 0.00456 µM) and 0.03 µg/mL (≈ 0.0195 µM), respectively.
In the case of `C=C(NC(=O)c1csc(-c2nc3c(cc2O)-c2nc(cs2)C(=O)NC(C(C)O)C(=O)N/C(=C(\C)OC)c2nc(cs2)C(=O)NC2c4nc(cs4)C(=O)NC(COC(=O)c4c5c6c(cccc6n4OC(=O)NCCCN4CCN(C)CC4)COC(=O)C(OC4CC(C)(O)C(N(C)C)C(C)O4)C2OC5)c2nc-3cs2)n1)C(N)=O` (stereo not drawn), the minimum inhibitory concentration (MIC) against Staphylococcus aureus came to 0.003 µg/mL (≈ 0.00185 µM); in the data set with Streptococcus pneumoniae it was 0.0005 µg/mL (≈ 0.000308 µM); against Enterococcus faecalis, 0.003 µg/mL (≈ 0.00185 µM). Moreover, the thermodynamic solubility in data set [6] was > 2300 µg/mL.
`C=C(NC(=O)c1csc(-c2nc3c(cc2OP(=O)(O)OCCCl)-c2nc(cs2)C(=O)NC(C(C)O)C(=O)N/C(=C(\C)OC)c2nc(cs2)C(=O)NC2c4nc(cs4)C(=O)NC(COC(=O)c4c5c6c(cccc6n4OP(=O)(O)OCCCl)COC(=O)C(OC4CC(C)(O)C(N(C)C)C(C)O4)C2OC5)c2nc-3cs2)n1)C(N)=O` (stereo not drawn): the minimum inhibitory concentration (MIC) worked out at 4 µg/mL (≈ 2.32 µM) against Staphylococcus aureus, 0.5 µg/mL (≈ 0.29 µM) with Streptococcus pneumoniae and 4 µg/mL (≈ 2.32 µM) with Enterococcus faecalis.
In data set [7], `C=C(NC(=O)c1csc(-c2nc3c(cc2O)-c2nc(cs2)C(=O)NC(C(C)O)C(=O)N/C(=C(\C)OC)c2nc(cs2)C(=O)NC2c4nc(cs4)C(=O)NC(COC(=O)c4c5c6c(cccc6n4OP(=O)(O)OCCCl)COC(=O)C(OC4CC(C)(O)C(N(C)C)C(C)O4)C2OC5)c2nc-3cs2)n1)C(N)=O` (stereo not drawn) returned a thermodynamic solubility of 530 µg/mL (≈ 335 µM). In addition, the MIC in the data set on Staphylococcus aureus was found to be 0.25 µg/mL (≈ 0.158 µM); against Streptococcus pneumoniae it was 0.03 µg/mL (≈ 0.019 µM); with Enterococcus faecalis, 0.5 µg/mL (≈ 0.316 µM). In addition, the ED50 in the data set on Mus musculus [3] was > 10 mg/kg.
Take `C=C(NC(=O)c1csc(-c2nc3c(cc2O)-c2nc(cs2)C(=O)NC(C(C)O)C(=O)N/C(=C(\C)OC)c2nc(cs2)C(=O)NC2c4nc(cs4)C(=O)NC(COC(=O)c4c5c6c(cccc6n4OC(=O)NCCOCCOCCOCCOC)COC(=O)C(OC4CC(C)(O)C(N(C)C)C(C)O4)C2OC5)c2nc-3cs2)n1)C(N)=O` (stereo not drawn): the MIC was 0.125 µg/mL (≈ 0.0748 µM) in the data set on Staphylococcus aureus, 0.015 µg/mL (≈ 0.00898 µM) against Streptococcus pneumoniae and 0.125 µg/mL (≈ 0.0748 µM) with Enterococcus faecalis.
Take `C=C(NC(=O)c1csc(-c2nc3c(cc2O)-c2nc(cs2)C(=O)NC(C(C)O)C(=O)N/C(=C(\C)OC)c2nc(cs2)C(=O)NC2c4nc(cs4)C(=O)NC(COC(=O)c4c5c6c(cccc6n4OC(=O)NC)COC(=O)C(OC4CC(C)(O)C(N(C)C)C(C)O4)C2OC5)c2nc-3cs2)n1)C(N)=O` (stereo not drawn): the figures for the minimum inhibitory concentration (MIC) in the data set on Staphylococcus aureus, against Streptococcus pneumoniae and in the data set on Enterococcus faecalis were 0.125 µg/mL (≈ 0.0836 µM), 0.001 µg/mL (≈ 0.000669 µM) and 0.06 µg/mL (≈ 0.0401 µM), respectively.
With `C=C(NC(=O)c1csc(-c2nc3c(cc2OP([O-])OC)-c2nc(cs2)C(=O)NC(C(C)O)C(=O)N/C(=C(\C)OC)c2nc(cs2)C(=O)NC2c4nc(cs4)C(=O)NC(COC(=O)c4c5c6c(cccc6n4OP([O-])OC)COC(=O)C(OC4CC(C)(O)C(N(C)C)C(C)O4)C2OC5)c2nc-3cs2)n1)C(N)=O.[Na+].[Na+]` (stereo not drawn), the minimal inhibitory concentration (MIC) came out at 0.25 µg/mL with Staphylococcus aureus, 0.003 µg/mL in the data set on Streptococcus pneumoniae and 0.25 µg/mL against Enterococcus faecalis. In addition, in data set [8], the thermodynamic solubility was > 10000 µg/mL. Moreover, the ED50 in the data set on Mus musculus [5] came to 5.9 mg/kg.
For the molecule `C=C(NC(=O)c1csc(-c2nc3c(cc2OP([O-])OC)-c2nc(cs2)C(=O)NC(C(C)O)C(=O)N/C(=C(\C)OC)c2nc(cs2)C(=O)NC2c4nc(cs4)C(=O)NC(COC(=O)c4c5c6c(cccc6n4O)COC(=O)C(OC4CC(C)(O)C(N(C)C)C(C)O4)C2OC5)c2nc-3cs2)n1)C(N)=O.[Na+]` (stereo not drawn), the MIC in the data set with Staphylococcus aureus turned out to be 0.125 µg/mL; with Streptococcus pneumoniae it was 0.06 µg/mL; in the data set with Enterococcus faecalis, 0.25 µg/mL. In [9], the solubility (thermodynamic) is > 2200 µg/mL. The ED50 in the data set on Mus musculus [5] turned out to be 0.26 mg/kg.
`C=C(NC(=O)c1csc(-c2nc3c(cc2O)-c2nc(cs2)C(=O)N[C@@H]([C@@H](C)O)C(=O)N/C(=C(\C)OC)c2nc(cs2)C(=O)N[C@@H]2c4nc(cs4)C(=O)N[C@@H](COC(=O)c4c5c6c(cccc6n4O)COC(=O)[C@@H](O[C@H]4C[C@](C)(O)[C@H](N(C)C)[C@H](C)O4)[C@H]2OC5)c2nc-3cs2)n1)C(N)=O` [MJ347-81F4 A]: the MIC against Staphylococcus aureus is 0.007 µg/mL (≈ 0.00487 µM); in the data set with Streptococcus pneumoniae, 0.002 µg/mL (≈ 0.00139 µM); with Enterococcus faecalis it was 0.03 µg/mL (≈ 0.0209 µM). Also, in [10], the solubility (thermodynamic) came out at 340 µg/mL (≈ 237 µM). Further, the ED50 in the data set with Mus musculus [5] came to 0.2 mg/kg.
